From article PMC9060905 (RSC Advances, 2019)
Like-named read-outs stand apart in the source and are kept apart here. Ends that are not written are not given here.

How the values were obtained:
ACE = conditions: cited from earlier work
[1] = tested on: ET-1 in vascular endothelial cells; conditions: cited from earlier work
[2] = cited from earlier work
ACE (from rabbit lung) = biological target: T1, ACE (from rabbit lung) (Oryctolagus cuniculus, UniProt P12822); assay: ACE-inhibitory activity; format: biochemical
T1 sequence (P12822 34-1310): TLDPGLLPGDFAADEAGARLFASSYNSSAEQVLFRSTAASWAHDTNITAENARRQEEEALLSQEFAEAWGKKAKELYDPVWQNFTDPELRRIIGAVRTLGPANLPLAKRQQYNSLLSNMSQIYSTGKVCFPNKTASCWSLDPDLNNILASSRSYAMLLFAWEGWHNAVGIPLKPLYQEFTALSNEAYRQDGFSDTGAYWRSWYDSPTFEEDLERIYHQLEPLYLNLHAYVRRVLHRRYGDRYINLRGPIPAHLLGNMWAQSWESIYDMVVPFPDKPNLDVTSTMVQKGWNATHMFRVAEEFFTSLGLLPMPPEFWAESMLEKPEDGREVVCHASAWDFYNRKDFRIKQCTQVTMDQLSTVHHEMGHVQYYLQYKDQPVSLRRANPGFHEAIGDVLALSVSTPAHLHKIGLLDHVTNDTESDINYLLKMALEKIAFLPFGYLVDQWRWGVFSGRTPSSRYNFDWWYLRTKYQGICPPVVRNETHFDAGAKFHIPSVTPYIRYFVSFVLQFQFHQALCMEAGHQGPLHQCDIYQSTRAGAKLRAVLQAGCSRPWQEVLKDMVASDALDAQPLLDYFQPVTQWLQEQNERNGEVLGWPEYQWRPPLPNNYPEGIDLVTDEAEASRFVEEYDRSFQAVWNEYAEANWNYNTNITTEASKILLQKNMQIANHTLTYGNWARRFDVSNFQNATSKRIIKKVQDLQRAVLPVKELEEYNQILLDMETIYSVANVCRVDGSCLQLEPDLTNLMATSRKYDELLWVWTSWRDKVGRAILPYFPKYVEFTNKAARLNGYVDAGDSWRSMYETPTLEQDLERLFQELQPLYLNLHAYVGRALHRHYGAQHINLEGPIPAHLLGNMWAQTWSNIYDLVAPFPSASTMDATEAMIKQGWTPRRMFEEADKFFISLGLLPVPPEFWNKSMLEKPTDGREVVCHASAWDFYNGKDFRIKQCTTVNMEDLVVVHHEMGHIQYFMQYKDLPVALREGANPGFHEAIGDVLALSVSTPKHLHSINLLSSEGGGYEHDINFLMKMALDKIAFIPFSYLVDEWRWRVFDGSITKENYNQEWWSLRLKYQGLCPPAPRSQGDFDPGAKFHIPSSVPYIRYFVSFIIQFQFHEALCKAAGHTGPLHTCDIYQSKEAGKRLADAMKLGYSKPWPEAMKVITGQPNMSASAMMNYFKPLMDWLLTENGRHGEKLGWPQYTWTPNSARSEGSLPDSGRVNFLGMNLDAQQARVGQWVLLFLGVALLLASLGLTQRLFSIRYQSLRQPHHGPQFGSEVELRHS
Outline: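 Rabbit-lung ACE with HHL substrate. Hippuric acid is extracted into ethyl acetate (vortex 5 s, 14100g for 5 min). The upper organic phase is dried in a vacuum oven at 80 °C for 1 h, redissolved in distilled water, and read at 228 nm. Experiments repeated at least three times; mean values used.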

Row | Substance | ACE inhibition pattern (ACE) | Effect on ET-1 expression in vascular endothelial cells [1] | other results
1 | EVSQGRP | mixed-mode inhibition patterns | – | –
2 | Val-Val-Leu-Tyr-Lys [VVLYK] | mixed-mode inhibition patterns | inhibiting the expression of ET-1 | –
3 | Leu-Ala-Arg-Leu | – | – | Fe2+ chelating ability ([2]; at 0.1 mg mL^-1, tilapia gelatin peptide): 46.53%
4 | SAAVGSP | mixed-mode inhibition patterns | – | –
5 | KAQYPYV [KAQYPYV, Lys-Ala-Gln-Tyr-Pro-Tyr-Val] | – | – | IC50 (ACE (from rabbit lung)): 37.1 µM
6 | Val-Phe-Tyr | – | inhibiting the expression of ET-1 | –
7 | YYIVS | – | – | Fe2+ chelating ability ([2]; at 3 mg mL^-1, sweet potato protein peptide): 59.74%
8 | Val-Ile-Glu-Pro-Arg | – | inhibiting the expression of ET-1 | –
